HNF4A DNA FP: change in binding of human HNF4 alpha to DNA; activity change, % at 10 µM; actives 0.3% (n = 360,000); AID 1224865; HNF4a-FITC DNA binding, fluorescence polarization, 1 h; in the data active means activity change above about 30%, passing the limit was not always enough
Target sequence (P41235 whole entry, looked up): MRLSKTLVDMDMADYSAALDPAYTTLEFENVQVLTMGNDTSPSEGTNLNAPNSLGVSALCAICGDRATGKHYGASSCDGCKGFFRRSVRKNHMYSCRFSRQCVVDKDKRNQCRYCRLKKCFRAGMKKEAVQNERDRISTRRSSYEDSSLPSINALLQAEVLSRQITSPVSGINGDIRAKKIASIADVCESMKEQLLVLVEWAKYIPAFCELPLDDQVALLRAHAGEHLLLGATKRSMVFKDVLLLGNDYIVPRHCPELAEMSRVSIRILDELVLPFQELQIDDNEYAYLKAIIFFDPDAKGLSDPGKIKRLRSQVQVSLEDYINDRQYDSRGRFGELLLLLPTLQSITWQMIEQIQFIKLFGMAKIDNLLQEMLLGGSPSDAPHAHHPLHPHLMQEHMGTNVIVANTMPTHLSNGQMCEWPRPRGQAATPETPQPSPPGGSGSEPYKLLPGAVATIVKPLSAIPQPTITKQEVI
CSN deneddyl inh: inhibitors of human CSN-mediated cullin deneddylation; Q92905; Purified CSN, SCF-Nedd8-OG deneddylation, fluorescence polarization; inhibition, % at 12.5 µM; actives 0.38% (n = 360,000);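 active means pattern-corrected inhibition above about 35%, with an unprinted fluorescence ratio check between 0.5 and 1.5, limit read from the data, passing the limit was not always enough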;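 further: 0% = enzyme with substrate and 100% = substrate without enzyme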
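Assay system: purified human Csn5 enzyme expressed in HEK293T cells; measure: % inhibition; also added: SCFSkp2-Nedd8OG substrate at 10 nM final; technique: fluorescence polarization; times: reaction 90 min, room temperature; medium: Tris buffer pH 7.5, NaCl, DTT, Tween-20, trehalose, ovalbumin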
Granule exo inh: lytic granule exocytosis inhibition | TALL-104 LAMP-1 surface exposure, flow cytometry; cells stimulated with thapsigargin and PMA | inhibition, % at 10 µM | actives 0.66% (n = 360,000);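 active means inhibition above about 55%, limit read from the data; inconclusive means no clear call, values can overlap the other calls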
Myeloid diff 2: promotes myeloid progenitor differentiation. ER-HoxA9 myeloid progenitors, lysozyme-GFP differentiation, flow cytometry. calls only at 10 µM. actives 1% (n = 360,000);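 active means normalized GFP-positive differentiation at or above the plate's own cutoff, the solvent-only control mean plus 3 SD; inconclusive means no clear call, values can overlap the other calls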;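 further: cells exposed to compound for four days before flow analysis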
Myeloid diff CP1: myeloid differentiation induction. ER-HoxA9 myeloid progenitors, GFP/Mac1 double-positive flow. shares compounds with Myeloid diff 2. actives 2% (n = 2,300). calls only. AID 651706;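 active means share of green or green-and-red cells above 9 and 9% in run 1 or 4 and 3% in run 2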
GFP autofluor: compound fluorescence in myeloid differentiation counter-screen; shares compounds with Myeloid diff 2; ER-HoxA9 myeloid progenitors, no estrogen, GFP autofluorescence flow cytometry; vehicle wells 0%, positive control 100%; fluorescence response, % (concentration not given with the values); actives 7.4% (n = 2,300);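 active means over 5% cells positive for green fluorescent reporter, or over 2% positive for both it and APC stain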;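 further: range taken on the double positive population between DMSO and positive control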
Active calls of the source: *; i = inactive; u = inconclusive; x = no result shown; + = active, no number. A selection: hits, their analogues and other compounds. The true share with any hit is near 2.2%.

SMILES | HNF4A DNA FP | CSN deneddyl inh | Granule exo inh | Myeloid diff 2 | Myeloid diff CP1 | GFP autofluor
COc1cccc(C(=O)N2CCC[C@H]2C(=O)N2CCC[C@H]2C(=O)NCc2ccccn2)c1 | -4 | -2 | 5 | i | x | x
O=C1c2ccccc2C(=O)N1C1C=CC=CC=C1 | 4 | 0 | -11 | i | x | x
O=C(CCCn1ncn2c(cc3occc32)c1=O)NCc1cccc(Cl)c1 | -3 | 5 | -1 | u | x | x
COC(=O)c1ccc(Cn2c(C)c(C(=O)NCc3ccco3)sc2=O)o1 | 1 | -2 | -2 | i | x | x
O=C(CCc1nnc2ccc(NCc3ccco3)nn12)Nc1cccc(F)c1 | -1 | -7 | 1 | u | x | x
N#CCc1ccc(Oc2ncc(C(F)(F)F)cc2Cl)cc1 | 1 | -8 | -1 | i | x | x
O=C(CSc1nc2ccc(F)cc2c(=O)n1-c1ccccc1)Nc1ccc2c(c1)CCC2 | -2 | -2 | 4 | + | i | 0
Cc1ccc(-c2cc(C(=O)N3CCN(C(=O)c4ccco4)CC3)[nH]n2)cc1C | -6 | 0 | -4 | i | x | x
O=C(CCNS(=O)(=O)c1ccc2c(c1)CCC(=O)N2)NCc1ccc2c(c1)OCO2 | 2 | -10 | 12 | i | i | 1
CC1(C)CC(=O)C(C=Nc2ccc(O)c(N=CC3=C(O)CC(C)(C)CC3=O)c2)=C(O)C1 | 0 | 1 | -1 | i | x | x
Cc1ccc(S(=O)(=O)N2CCCCC2CCNC(=O)C(=O)Nc2ccccc2F)cc1 (centres undefined) | -3 | 1 | -11 | + | i | 0
CCCCn1c(N)c(N(CC(C)C)C(=O)c2cccc(OCc3ccccc3)c2)c(=O)[nH]c1=O | 3 | -1 | 4 | i | x | x
CNc1ccc(-c2cc(OC)ccc2OC)cn1 | 0 | -2 | 6 | i | x | x
COc1cc(S(=O)(=O)N2CCC(c3nc4ccccc4s3)CC2)ccc1S(=O)(=O)N1CC(C)CC(C)C1 (centres undefined) | 2 | 3 | -1 | i | i | 1
CC(C)OC(=O)NC(C)(C)COC(=O)Nc1cccc(Cl)c1 | 1 | 8 | 13 | i | i | 0
COc1ccc(CC(=O)NC2CCN(CC(=O)N3CCCc4ccccc43)CC2)cc1OC | -3 | -2 | 22 | i | i | 0
CCCCN1C[C@H](Cc2ccccc2)[C@@H](CC(=O)Nc2ccccc2)C1=O | -2 | 1 | 10 | i | i | 0
Cc1ccc(C)c(NC(=O)CS(=O)(=O)c2cn(C)c3ccccc23)c1 | 3 | -2 | 0 | i | i | 0
C=CCCC(=O)Nc1nc(C)c(-c2csc(Nc3ccccc3OC)n2)s1 | 0 | 7 | 4 | i | x | x
O=C(O)c1cc2c(N3CCC(Cc4ccccc4)CC3)ncnc2s1 | 0 | -10 | 4 | i | x | x
CC(=O)c1ccc(N2CCN(C(=O)CCCn3c(=O)[nH]c4ccc(Br)cc4c3=O)CC2)cc1 | 0 | -2 | 2 | i | x | x
COc1ccc(OC)c(NC(=O)C2CCN(c3cc(-c4ccccc4)nc4ncnn34)CC2)c1 | -2 | 0 | 0 | i | x | x
CCCN(CCC)C(=O)Cn1c(=O)c2ccccc2n2c(=S)sc(-c3ccccc3C)c12 | 2 | 5 | -1 | i | x | x
COCCCNC(=O)Cn1nnc(-c2ccc(NC(=O)c3ccc(F)cc3)cc2)n1 | 0 | 1 | 0 | i | i | 0
CSc1nnc(N2C(=O)C(O)=C(C(=O)c3ccc(C)o3)C2c2ccc(C)cc2)s1 (centres undefined) | -6 | 4 | 5 | + | i | 0
SMILES | HNF4A DNA FP | CSN deneddyl inh | Granule exo inh | Myeloid diff 2 | Myeloid diff CP1 | GFP autofluor
CCn1nnnc1SCC(=O)N1CCCc2ccccc21 | -2 | -3 | 1 | i | i | 0
CCCCn1c(-c2ccc(C(C)(C)C)cc2)nc2cc3[nH]c(=O)c(C(C)C)nc3cc21 | 12 | -1 | -5 | + | i | 2
CC(C)(C)c1ccc(NC(=O)CC2(C(F)(F)F)OCCO2)cc1 | 2 | -4 | 3 | i | i | 2
CC(=O)c1c(N2CCOCC2)[nH]c(-c2ccccc2)nc1=S | 6 | -4 | 1 | + | + | 0
Cc1ccc(C(=O)Nc2ccc(C(=O)N/N=C/c3ccc(C)o3)cc2)cc1 | -3 | 1 | -7 | + | i | 1
Cc1c(CC(=O)O)c(=O)oc2c(C)c(OCc3ccc(F)cc3F)ccc12 | -4 | -2 | 4 | i | x | x
CC(C)N(C(=O)[C@H]1C[C@H](CC(=O)NCCC2=CCCCC2)C(=O)N2CCc3c([nH]c4cc(-c5ccco5)ccc34)[C@]12C)C(C)C | 2 | 6 | 20 | i | i | 3
O=C(O)c1ccc2c(=O)n3c(nc2c1)/C(=C/c1ccc(Cl)cc1Cl)CC3 | 0 | 6 | -18 | i | x | x
COc1ccc([C@H]2CC(=O)C=C(c3cccc(Cl)c3)C2)cc1 | 5 | 3 | -6 | i | x | x
Cc1ccccc1OCC(=O)NCCCNC(=O)c1ccco1 | 1 | 2 | 2 | i | x | x
O=C(Nc1ccccc1)C1CC(=O)N(Cc2ccccc2)C1 (centres undefined) | 2 | -1 | 0 | x | x | x
O=C(CNC(=O)c1ccc(=O)[nH]c1)Nc1ccc(F)c(F)c1 | 0 | 3 | -2 | + | i | 0
CC(C)C[C@H]1CN(CCCC[C@H]2CNC(=O)C(=O)N2CCc2ccccc2)C(=O)C(=O)N1CCc1ccc(O)cc1 | -1 | -1 | -2 | i | x | x
N#C/C(=C/c1cccn1-c1cccc(C(=O)O)c1)c1ccc(F)cc1 | -9 | 5 | 0 | + | i | 1
CCN1CCc2c(sc(NC(=O)c3ccc(S(=O)(=O)N(CC)c4ccccc4)cc3)c2C(N)=O)C1 | 29 | 11 | 1 | + | i | 15*
Cc1cc2cc(CN(Cc3cccs3)S(=O)(=O)c3ccc4c(c3)OCCO4)c(=O)[nH]c2cc1C | 2 | -13 | 1 | i | x | x
Cc1ccc(/C=N/NC(=O)CNC(=O)COc2ccc(Cl)cc2)o1 | 2 | 2 | 4 | + | i | 0
COc1ccc(C(=O)Nc2nc3ccc(S(C)(=O)=O)cc3s2)cc1OC | 2 | 6 | -2 | i | x | x
O=C(c1ccc(S(=O)(=O)c2ccccc2Cl)c([N+](=O)[O-])c1)N1CCCCCC1 | 0 | -1 | -6 | + | i | 0
O=C(CSc1ccc2nnc(CCNC(=O)c3ccc(F)cc3)n2n1)NCC1CCCO1 (centres undefined) | 2 | -2 | 14 | i | x | x
CCNC(=O)C1(C)CCCN1C(=O)c1ccc(-c2ccccc2)cc1 (centres undefined) | -4 | 0 | 1 | i | x | x
COc1ccc(C(=O)OCC(=O)NCC2CCCCC2)c(OC)c1 | 4 | 1 | -8 | i | x | x
